Compound activity (PubChem BioAssay)
SR-BI DiI inh – blocks mouse SR-BI lipid uptake from DiI-HDL; Q61009; ldlA[mSR-BI] CHO cells, DiI-HDL uptake fluorescence, 3 h; inhibition, % at 12.5 µM; 320,000 tested, 0.96% active;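 active means mean replicate inhibition of at least 70% and a set share of replicates each scoring 70 or more; inconclusive means meets just one of the two criteria; inactive means fails both criteria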
Target sequence (Q61009 whole entry, looked up): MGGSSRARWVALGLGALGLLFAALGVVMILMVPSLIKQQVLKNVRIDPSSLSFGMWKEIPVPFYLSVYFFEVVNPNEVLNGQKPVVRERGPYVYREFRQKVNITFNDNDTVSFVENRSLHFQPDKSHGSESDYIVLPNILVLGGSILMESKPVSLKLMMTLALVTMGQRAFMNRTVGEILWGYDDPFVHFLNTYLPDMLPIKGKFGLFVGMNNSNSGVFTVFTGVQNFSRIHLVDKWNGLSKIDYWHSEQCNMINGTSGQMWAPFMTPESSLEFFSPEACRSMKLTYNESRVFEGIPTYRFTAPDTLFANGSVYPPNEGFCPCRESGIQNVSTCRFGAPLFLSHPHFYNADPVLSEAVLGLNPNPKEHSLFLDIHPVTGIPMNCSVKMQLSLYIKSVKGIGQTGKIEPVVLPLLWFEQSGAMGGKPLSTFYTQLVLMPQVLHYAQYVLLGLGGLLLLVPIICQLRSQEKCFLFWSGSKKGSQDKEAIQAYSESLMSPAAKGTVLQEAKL
SR-BI uptake up – enhances SR-BI lipid uptake from DiI-HDL | CHO ldlA[mSR-BI] cells, DiI-HDL uptake fluorescence, 3 h; 100 = double the neutral-control signal | activation, % at 12.5 µM | 320,000 tested, 0.096% active | AID 504775;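 active means mean replicate activation of at least 60% and every replicate at or above 60%; inconclusive means mean or all-replicate condition met, but not both; inactive means mean below 60% and not all replicates reaching 60%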
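Assay system: CHO ldlA[mSR-BI] cells, LDL receptor-null, SR-BI overexpressing; medium: Ham's F12 with 0.5% BSA, HEPES 25 mM, pH 7.4; also added: DiI-HDL 10 µg/mL; timing: 3 h uptake period with compound, 37 °C; signal: DiI fluorescence, bottom read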
SMARCA2 act – activators of SMARCA2 function; 370,000 tested, 1% active; MG213 cells, MMTV-luciferase reporter, dexamethasone, overnight; activation, % at 9.1 µM; AID 652017; in the data active means activation above about 7.8%
Lipid droplet – modulators of hepatic lipid droplet formation. AML12 mouse hepatocytes, oleate lipid droplets, BODIPY imaging. 240,000 tested, 0.4% active. AID 1656. inhibition, % at 6.5 µM;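 active means lipid droplet intensity inhibited by at least 50%, with more than 500 cells counted; inconclusive means wells with under 300 cells, treated as cytotoxic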
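Assay system: AML12 hepatocytes (mouse) / Also added: 100 µM oleic acid challenge / Times: overnight treatment with compound plus oleate / Detection: high-content imaging of BODIPY-stained droplets and DAPI nuclei / Evaluation: % inhibition of lipid droplet signal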
AHR activator – human AHR activation; P35869; AHR-responsive luciferase reporter cells, luminescence; activation, % at 5 µM; 320,000 tested, 2.5% active; AID 2796; in the data active means activation above about 47%
Yeast superoxide – yeast age-related superoxide inhibition as caloric restriction mimetic; S. cerevisiae aged cells, superoxide DHE fluorescence; stronger effect = lower value; superoxide response (% of plate mean), % at 10 µM; 330,000 tested, 0.18% active; AID 2690;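 active means superoxide response under a set limit, about three screen SD below normal, cut at about 65% in these data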;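 further: yeast aged for seven days with compound at 30 °C before DHE staining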
Each line names hits and unclear results; the compound was inactive in the other large screens. Most compounds without a hit are left out; they make up all but 4.3% or so of the library.

CCCCCCCCN1C(=O)[C@@H](CC(=O)NCc2cccs2)C[C@@]2(C(=O)OC)C1=C[C@H](COCc1ccccc1)O[C@@H]2C	none (no result: SR-BI DiI inh, SR-BI uptake up, Lipid droplet, AHR activator, Yeast superoxide)
Cc1cc(=O)oc2c1c(C)nn2-c1ccc(C(=O)OC(C)C)cc1	none (no result: SR-BI DiI inh, SR-BI uptake up, SMARCA2 act, AHR activator, Yeast superoxide)
O=C(Nc1nccs1)c1cc(-c2ccccn2)nc2c(Cl)cccc12	AHR activator 76
O=C(c1cccc(F)c1F)N1CCCc2ccccc21	AHR activator 51
O=C(Nc1cnccn1)Nc1cccc(Cl)c1Cl	AHR activator 49
Cc1ccc2c(c1)N(C(=O)c1ccco1)C(C)(C)c1ssc(=S)c1-2	SR-BI DiI inh 94
CCOC(=O)CSc1nc2ccccc2c(=O)n1Cc1ccco1	none (no result: Lipid droplet)
Cc1nnc(-c2cccc(Br)c2)c2cn(-c3cccc(Br)c3)nc12	none (no result: Lipid droplet)
CCc1nc(Nc2ccc(F)cc2)c2oc3ccccc3c2n1	none
COc1cccc(NC(=O)Nc2nc3ncccn3c2-c2ccc(C)cc2)c1	none (no result: SR-BI DiI inh, SR-BI uptake up, Lipid droplet, AHR activator, Yeast superoxide)
COc1cccc(CC(=O)Nc2ccccc2C(=O)N2CCOCC2)c1	SR-BI uptake up 71
Cc1cc(C)nc(NC(=NCCc2c[nH]c3ccccc23)NC(=O)Nc2ccccc2)n1	AHR activator 52
Cc1nc2c(-c3ccc(Cl)cc3)cnn2c2c1CCC2	AHR activator 74
CC1CCN(c2c3c(nc4ncnn24)CCCC3)CC1	none (no result: SR-BI DiI inh, SR-BI uptake up, Lipid droplet, AHR activator, Yeast superoxide)
O=C(OC12CCCN(C1)/C(=C/c1cccc(Cl)c1)C2)c1ccco1 (configuration not stated)	none (no result: SR-BI DiI inh, SR-BI uptake up, Lipid droplet, AHR activator, Yeast superoxide)
COc1cc(-c2nnc(SCC(=O)N3C(C)CCCC3C)o2)cc(OC)c1OC (configuration not stated)	none (no result: SR-BI DiI inh, SR-BI uptake up, Lipid droplet, AHR activator, Yeast superoxide)
COc1ccc(C)cc1NC(=O)Nc1cnccn1	AHR activator 57
Cc1ccnc(NC(=O)/C=C/c2ccccc2[N+](=O)[O-])c1	AHR activator 72 (no result: SR-BI DiI inh, SR-BI uptake up)
Cc1nc2ccc(S(=O)(=O)NCC(=O)NCc3cccs3)cc2s1	none (no result: SR-BI DiI inh, SR-BI uptake up, Lipid droplet, AHR activator, Yeast superoxide)
COC(=O)c1ccccc1-c1ccc(C(c2c(C)[nH][nH]c2=O)c2c(C)[nH][nH]c2=O)o1	SMARCA2 act 7.9
Cc1ccc(C(=O)Nc2ccc(N3CCCC3)cc2)c(C)c1	SR-BI DiI inh 84
CCc1nc(Nc2ccc(N3CCN(C(C)=O)CC3)cc2)c2oc3ccccc3c2n1	SR-BI DiI inh 75 (no result: Lipid droplet)
CS(=O)(=O)c1ccc(Cl)c(NC(=O)CCl)c1	none
COc1cc2c3nnc(-c4ccc(F)cc4)c-3cn(Cc3ccccc3)c2cc1OC	SMARCA2 act 19
Cc1cc(NC(=O)CSc2nnc(C3CC3)n2-c2ccccc2)no1	AHR activator 48
CCOC(=O)c1ccc(NCc2nc3ccccc3n2C)cc1	AHR activator 59 (no result: Lipid droplet)
COc1ccc(C(=O)Cn2c(=N)n(C)c3ccccc32)cc1	AHR activator 76
COC(=O)N/N=C/c1cc(N=Nc2ccccc2)ccc1O	none
CNC(=S)N/N=C1\CC(c2ccccc2)Oc2ccccc21 (configuration not stated)	none
CC(CNC(=O)[C@@H](Cc1ccccc1)NC(=O)[C@H]1O[C@@H](n2cnc3c(=O)[nH]c(N)nc32)[C@H](O)[C@@H]1O)c1ccccc1 (some centres not stated)	none (no result: SR-BI DiI inh, SR-BI uptake up, Lipid droplet, AHR activator, Yeast superoxide)
O=C(/C=C/c1ccco1)Nc1cccc2cccnc12	AHR activator 48
C/C(=N\Nc1ncc(Cl)cc1Cl)c1ccc(C#N)cc1	none
Cc1ccc(Nc2nc(N/N=C/c3c[nH]c4ccccc34)nc(N3CCOCC3)n2)cc1	SR-BI DiI inh 110, Lipid droplet 126, AHR activator 51
O=S1(=O)c2ccc(N3CCC[C@H]3CO)cc2OCCCN1C1CC1	none (no result: SR-BI DiI inh, SR-BI uptake up, Lipid droplet, AHR activator, Yeast superoxide)
Cc1ccc(CN2CCCCC(NC(=O)c3ccc(F)cc3)C2=O)cc1 (configuration not stated)	none (no result: SR-BI DiI inh, SR-BI uptake up, Lipid droplet, AHR activator, Yeast superoxide)
COc1ccc(-n2cc3c(-c4cccc(Br)c4)nnc(C)c3n2)cc1	AHR activator 61
COc1ccc(-c2nn3c(-c4n[nH]c5c4CCC5)nnc3s2)cc1	none (no result: SR-BI DiI inh, SR-BI uptake up, Lipid droplet, AHR activator, Yeast superoxide)
Cc1cc(C(=O)N/N=C/c2cc(N=Nc3ccccc3)ccc2O)n[nH]1	SR-BI DiI inh 115 (no result: SMARCA2 act)
Nc1ccccc1Sc1nc2ccccc2[nH]1	SMARCA2 act 9.2
Cc1cc(NC(=O)CSc2ccc3nnc(-c4cccs4)n3n2)no1	AHR activator 49 (no result: Lipid droplet)
COc1ccc(Cl)cc1NC(=O)c1c(-c2ccccc2)noc1C	SR-BI DiI inh 76
CCOC(=O)N1CCN(C(=O)C[C@@H]2C(=O)N3CCCC4=C3[C@@]2(C(=O)OCC)CCC4)CC1	none (no result: SR-BI DiI inh, SR-BI uptake up, Lipid droplet, AHR activator, Yeast superoxide)
CC(Oc1ccccc1)C(=O)Nc1nc(-c2ccncc2)cs1 (configuration not stated)	AHR activator 47 (no result: Lipid droplet)
COc1cc(-c2ccc3oc(-c4ccsc4)cc(=O)c3c2)cc(OC)c1OC	SR-BI DiI inh 73 (no result: Lipid droplet)
Cc1nnc(-c2ccc(N3CCOCC3)c([N+](=O)[O-])c2)o1	none (no result: SMARCA2 act, Lipid droplet)
Cc1csc(NC(=O)c2ccc(COc3ccccc3F)o2)n1	none (no result: SR-BI DiI inh, SR-BI uptake up, Lipid droplet, AHR activator, Yeast superoxide)
Cc1ccn2cc(-c3ccc(Br)cc3)nc2c1	AHR activator 74 (no result: SR-BI DiI inh, SR-BI uptake up)
COc1cc(OC)cc(-c2sc3ccc(OC)cc3c2C#CCO)c1	SR-BI DiI inh 79, AHR activator 49 (no result: Lipid droplet)
Cn1cc(C(=O)N/N=C/C2=C(N3CCOCC3)C(=C/c3ccc([N+](=O)[O-])cc3)/CC2)ccc1=O	none (no result: SR-BI DiI inh, SR-BI uptake up, Lipid droplet)
